# Laboratory results taken from ChEMBL document CHEMBL4024792, “(N-Hydroxycarbonylbenylamino)quinolines as Selective Histone Deacetylase 6 Inhibitors Suppress Growth of Multiple Myeloma in Vitro and in Vivo” (J Med Chem, 2018).
# pIC50: −log10 of the molar value. Active and inactive are the calls of the source. The rule behind the calls is not given here.
# How the values were obtained:
# [1] = target: T1, Protein deacetylase HDAC6 (Homo sapiens, UniProt Q9UBN7); assay: Inhibition of full length recombinant human N-terminal GST-tagged HDAC6 expressed in baculovirus infected insect cells using RHK-K(Ac)-AMC as substrate after 90 mins by fluorescence assay
# T1 sequence (Q9UBN7 whole entry): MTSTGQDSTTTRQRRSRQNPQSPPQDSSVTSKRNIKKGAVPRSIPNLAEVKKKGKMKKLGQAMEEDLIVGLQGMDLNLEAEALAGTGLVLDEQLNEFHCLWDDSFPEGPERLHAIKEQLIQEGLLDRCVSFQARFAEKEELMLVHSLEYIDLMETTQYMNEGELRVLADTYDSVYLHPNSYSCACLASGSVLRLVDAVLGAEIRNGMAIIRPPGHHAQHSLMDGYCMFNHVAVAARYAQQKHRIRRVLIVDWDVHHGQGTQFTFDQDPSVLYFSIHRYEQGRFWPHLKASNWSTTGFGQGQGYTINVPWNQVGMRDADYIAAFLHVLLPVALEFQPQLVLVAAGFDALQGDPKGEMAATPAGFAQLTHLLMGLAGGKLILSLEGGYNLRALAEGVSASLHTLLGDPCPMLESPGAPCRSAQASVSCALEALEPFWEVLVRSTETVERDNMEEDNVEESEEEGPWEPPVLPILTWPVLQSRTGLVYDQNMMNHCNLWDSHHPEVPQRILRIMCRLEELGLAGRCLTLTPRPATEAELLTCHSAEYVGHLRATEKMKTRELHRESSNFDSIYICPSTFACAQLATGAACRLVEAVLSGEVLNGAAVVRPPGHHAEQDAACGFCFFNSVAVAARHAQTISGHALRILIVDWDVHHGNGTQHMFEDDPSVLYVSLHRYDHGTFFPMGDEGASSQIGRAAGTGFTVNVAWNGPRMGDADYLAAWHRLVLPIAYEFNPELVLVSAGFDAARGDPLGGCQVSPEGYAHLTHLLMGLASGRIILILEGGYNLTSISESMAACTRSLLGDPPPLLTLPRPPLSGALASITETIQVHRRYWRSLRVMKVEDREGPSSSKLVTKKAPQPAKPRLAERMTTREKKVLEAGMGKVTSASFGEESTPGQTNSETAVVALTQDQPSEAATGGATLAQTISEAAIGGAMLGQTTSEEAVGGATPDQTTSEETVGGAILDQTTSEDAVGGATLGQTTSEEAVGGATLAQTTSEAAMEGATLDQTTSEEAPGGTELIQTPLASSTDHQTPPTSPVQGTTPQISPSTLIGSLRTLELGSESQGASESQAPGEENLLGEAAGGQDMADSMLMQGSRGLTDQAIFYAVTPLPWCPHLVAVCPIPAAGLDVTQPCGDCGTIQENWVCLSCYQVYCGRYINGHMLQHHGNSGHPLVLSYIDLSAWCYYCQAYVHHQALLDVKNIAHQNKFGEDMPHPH
# [2] = Apparent permeability from apical to basolateral side in human Caco2 cells at 10 uM after 2 hrs by LC-MS/MS analysis; assay type: ADME, cell-based; settings: Caco-2
# How it was run: (§1)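 Caco-2 cells seeded at 8.4 × 10^4 cells/cm2 on polycarbonate inserts for 21 days. For A→B, donor was apical (HBSS/MES pH 6.5, 10 µM compound) and receiver basolateral (HBSS/HEPES pH 7.4). For B→A, donor was basolateral (HBSS/HEPES pH 7.4, 10 µM) and receiver apical (HBSS/MES pH 6.5). Incubated at 37 °C for 2 h. Receiver sampled at 30, 60, 90 and 120 min, donor at 0 and 120 min.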
# [3] = Apparent permeability from basolateral to apical side in human Caco2 cells at 10 uM after 2 hrs by LC-MS/MS analysis; assay type: ADME, cell-based; settings: Caco-2; how it was run: as §1
# [4] = Apparent permeability from apical to basolateral side in human Caco2 cells assessed as drug recovery at 10 uM after 2 hrs by LC-MS/MS analysis; assay type: ADME, cell-based; settings: Caco-2, read-out: Drug recovery; how it was run: as §1
# [5] = Apparent permeability from basolateral to apical side in human Caco2 cells assessed as drug recovery at 10 uM after 2 hrs by LC-MS/MS analysis; assay type: ADME, cell-based; settings: Caco-2, read-out: Drug recovery; how it was run: as §1
# [6] = Efflux ratio of apparent permeability from in human Caco2 cells at 10 uM after 2 hrs by LC-MS/MS analysis; assay type: ADME, cell-based; settings: Caco-2; how it was run: as §1
# RPMI-8226 [7] = assay: Antiproliferative activity against human RPMI8226 cells after 48 hrs by SRB assay; assay type: functional; settings: RPMI-8226, 48 h
# How it was run: (§2)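 Cells were exposed to test compounds at the indicated concentrations for 48 h. They were then fixed with 10% trichloroacetic acid, stained 30 min with 0.4% SRB in 1% AcOH, and washed with 1% AcOH. Bound dye was solubilized in 10 mM Tris base and OD read at 510 nm. Lines cultured in RPMI 1640 with 20% FBS and penicillin/streptomycin, 37°C, 5% CO2.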
# U-266 [8] = assay: Antiproliferative activity against human U266 cells after 48 hrs by SRB assay; assay type: functional; settings: U-266, 48 h; how it was run: as §2
# NCI-H929 [9] = assay: Antiproliferative activity against human NCI-H929 cells after 48 hrs by SRB assay; assay type: functional; settings: NCI-H929, 48 h; how it was run: as §2
# [10] = Antiproliferative activity against human HS5 cells after 48 hrs by SRB assay; assay type: cell-based; how it was run: as §2
# RPMI-8226 [11] = assay: Cell cycle arrest in human RPMI8226 cells assessed as accumulation at sub-G1 phase at 2.5 nM after 24 hrs by propidium iodide staining based flow cytometry (reference value: 12.25%); assay type: functional
# RPMI-8226 [12] = assay: Cell cycle arrest in human RPMI8226 cells assessed as accumulation at G0/G1 phase at 2.5 nM after 24 hrs by propidium iodide staining based flow cytometry (reference value: 44.67%); assay type: functional
# RPMI-8226 [13] = assay: Cell cycle arrest in human RPMI8226 cells assessed as accumulation at S phase at 2.5 nM after 24 hrs by propidium iodide staining based flow cytometry (reference value: 19.53%); assay type: functional
# RPMI-8226 [14] = assay: Cell cycle arrest in human RPMI8226 cells assessed as accumulation at G2/M phase at 2.5 nM after 24 hrs by propidium iodide staining based flow cytometry (reference value: 23.94%); assay type: functional
# U-266 [15] = assay: Cell cycle arrest in human U266 cells assessed as accumulation at G0/G1 phase at 2.5 nM after 24 hrs by propidium iodide staining based flow cytometry (reference value: 40.29%); assay type: functional
# U-266 [16] = assay: Cell cycle arrest in human U266 cells assessed as accumulation at S phase at 2.5 nM after 24 hrs by propidium iodide staining based flow cytometry (reference value: 14.05%); assay type: functional
# U-266 [17] = assay: Cell cycle arrest in human U266 cells assessed as accumulation at G2/M phase at 2.5 nM after 24 hrs by propidium iodide staining based flow cytometry (reference value: 35.13%); assay type: functional
# NCI-H929 [18] = assay: Cell cycle arrest in human NCI-H929 cells assessed as accumulation at sub-G1 phase at 2.5 nM after 24 hrs by propidium iodide staining based flow cytometry (reference value: 5.59%); assay type: functional
# NCI-H929 [19] = assay: Cell cycle arrest in human NCI-H929 cells assessed as accumulation at G0/G1 phase at 2.5 nM after 24 hrs by propidium iodide staining based flow cytometry (reference value: 49.39%); assay type: functional
# NCI-H929 [20] = assay: Cell cycle arrest in human NCI-H929 cells assessed as accumulation at S phase at 2.5 nM after 24 hrs by propidium iodide staining based flow cytometry (reference value: 13.5%); assay type: functional
# NCI-H929 [21] = assay: Cell cycle arrest in human NCI-H929 cells assessed as accumulation at G2/M phase at 2.5 nM after 24 hrs by propidium iodide staining based flow cytometry (reference value: 31.63%); assay type: functional
# RPMI-8226 [22] = assay: Induction of apoptosis in human RPMI8226 cells at 2.5 nM after 24 hrs by Annexin V/propidium iodide staining based flow cytometry; assay type: functional, cell-based
# U-266 [23] = assay: Induction of apoptosis in human U266 cells at 2.5 nM after 24 hrs by Annexin V/propidium iodide staining based flow cytometry; assay type: functional, cell-based
# NCI-H929 [24] = assay: Induction of apoptosis in human NCI-H929 cells at 2.5 nM after 24 hrs by Annexin V/propidium iodide staining based flow cytometry; assay type: functional, cell-based
# RPMI-8226 [25] = assay: Antitumor activity against human RPMI8226 cells xenografted in nude mouse assessed as tumor growth inhibition at 1 mg/kg, iv or ip administered once in week for 35 days relative to control; assay type: functional; settings: RPMI-8226, 840 h, read-out: TGI
# How it was run: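 RPMI 8226 cells (1 × 10^7) implanted s.c. in eight-week-old male nude mice. At mean tumor volume 200 mm3, mice randomized into four groups (n = 8). Caliper measurement every 3–4 days, volume L×W²/2. %TGI computed from treated versus control volume changes relative to time 0.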
# Mus musculus = assay: Toxicity in nude mouse xenografted with human RPMI8226 cells assessed as death at 1 mg/kg, iv or ip administered once in week for 35 days; assay type: organism-based; settings: in vivo, 840 h
# How it was run: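 Male nude mice, eight weeks old, received 1 × 10^7 RPMI 8226 cells subcutaneously. At a mean tumour volume of 200 mm3 they were randomised into four groups (n = 8). Dosing was 1 mg/kg i.v./i.p. once weekly, with vehicle 0.5% EtOH/0.5% Cremophor in 5% dextran. Treatment-related deaths were recorded, and caliper measurements were taken every 3–4 days.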
compound,measurement,setting,value
O=C(NO)c1ccc(CNc2cnc3ccccc3c2)cc1,pIC50,[1],6.39
O=C(NO)c1ccc(CNc2cncc3ccccc23)cc1,pIC50,[1],8.64
COC(=O)c1ccccc1-c1c2ccc(=N)cc-2oc2cc(N)ccc12.Cl [RHODAMINE123],"Papp A→B at 2 h, 10 µM",[2],1.16 ×10⁻⁶ cm/s
same,"Papp B→A at 2 h, 10 µM",[3],7.52 ×10⁻⁶ cm/s
same,"recovery at 2 h, 10 µM",[4],89.8%
same,"recovery at 2 h, 10 µM",[5],93.9%
same,"efflux ratio at 2 h, 10 µM",[6],6.5
O=C(CCCCCCNC(=O)c1cnc(N(c2ccccc2)c2ccccc2)nc1)NO [RICOLINOSTAT],GI50,RPMI-8226 [7],6.4 µM
same,GI50,U-266 [8],> 100 µM
same,GI50,NCI-H929 [9],> 100 µM
same,GI50 at 48 h,[10],> 100 µM
O=C(NO)c1ccc(CNc2ccc3ncccc3c2)cc1,pIC50,[1],8.32
CC(C)C[C@H](NC(=O)[C@H](Cc1ccccc1)NC(=O)c1cnccn1)B(O)O [BORTEZOMIB],Activity,RPMI-8226 [11],10.55%
same,Activity,RPMI-8226 [12],42.97%
same,Activity,RPMI-8226 [13],15.19%
same,Activity,RPMI-8226 [14],31.53%
same,Activity,U-266 [15],32.66%
same,Activity,U-266 [16],7.8%
same,Activity,U-266 [17],32.22%
same,Activity,NCI-H929 [18],42.44%
same,Activity,NCI-H929 [19],29.87%
same,Activity,NCI-H929 [20],11.59%
same,Activity,NCI-H929 [21],16.32%
same,Activity,RPMI-8226 [22],Active
same,Activity,U-266 [23],Active
same,Activity,NCI-H929 [24],Active
same,inhibition in vivo at 1 mg/kg,RPMI-8226 [25],70.1%
same,Activity,Mus musculus,Toxic
O=C(NO)c1ccc(Nc2cccc3cccnc23)cc1,pIC50,[1],6.89
O=C(NO)c1ccc(CSc2cccc3cccnc23)cc1,pIC50,[1],8.02
O=C(NO)c1ccc(CNc2cccc3cn[nH]c23)cc1,pIC50,[1],8.45
O=C(NO)c1ccc(C(=O)Nc2cccc3cccnc23)cc1,pIC50,[1],6.58
O=C(/C=C/c1ccc(CNc2cccc3cccnc23)cc1)NO,pIC50,[1],7.38
O=C(NO)c1ccc(CNc2ccc3cccnc3c2)cc1,pIC50,[1],8.49
O=C(NO)c1cccc(CNc2cccc3cccnc23)c1,pIC50,[1],5.95
O=C(NO)c1ccc(CNc2cccc3c2CCCC3)cc1,pIC50,[1],7.60
O=C(NO)c1ccc(CCc2cccc3cccnc23)cc1,pIC50,[1],7.38
O=C(/C=C/c1ccc(CNc2cccc3ncccc23)cc1)NO,pIC50,[1],7.60
O=C(NO)c1ccc(CNc2cccc3c2CCC3)cc1,pIC50,[1],7.71
O=C(NO)c1ccc(CNc2ccc3ccccc3n2)cc1,pIC50,[1],8.37
O=C(NO)c1ccc(CNc2cccc3nccnc23)cc1,pIC50,[1],8.23
Cc1ccc2cccc(NCc3ccc(C(=O)NO)cc3)c2n1,pIC50,[1],7.94
O=C(NO)c1ccc(C(=O)Nc2cccc3ncccc23)cc1,pIC50,[1],6.28
O=C(NO)c1ccc(CNc2ccnc3ccccc23)cc1,pIC50,[1],7.67
O=C(NO)c1ccc(COc2cccc3cccnc23)cc1,pIC50,[1],8.55
O=C(NO)c1ccc(CNc2cccc3cnccc23)cc1,pIC50,[1],8.63
O=C(NO)c1ccc(CNc2cccc3ccncc23)cc1,pIC50,[1],8.47
O=C(NO)c1ccc(NCc2cccc3cccnc23)cc1,pIC50,[1],8.13
